Assay [1] addresses Potassium voltage-gated channel subfamily A member 6 (Rattus norvegicus) (UniProt P17659). Description: Inhibition of rat Kv1.6 expressed in Xenopus laevis oocytes at 1 uM at -90 mV holding potential by two-electrode voltage clamp assay relative to control. Type of assay: cell-based. A general note: Two-electrode voltage clamp is typically applied to oocytes expressing channels or transporters.

Assay [2] has as its target Potassium voltage-gated channel subfamily A member 5 (Homo sapiens, UniProt P22460). Description: Inhibition of human Kv1.5 expressed in CHO cells at -80 mV holding potential by whole cell automated patch clamp method. Format: cell-based. On the technique in general: The patch-clamp technique gives a direct electrical read-out from membranes.
Assay [3] has as its system Potassium voltage-gated channel subfamily H member 1 (Homo sapiens). As to the kind of experiment: Inhibition of human Kv10.1 expressed in Xenopus laevis oocytes at 1 uM at -90 mV holding potential by two-electrode voltage clamp assay relative to control.
The target of assay [4] is Potassium voltage-gated channel subfamily A member 4 (Homo sapiens, UniProt P22459). As to the kind of experiment: Inhibition of human Kv1.4 expressed in CHO cells at -80 mV holding potential by whole cell automated patch clamp method. Format: cell-based. The method in brief:
(§1)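 Human channels stably expressed in CHO cells, dissociated with 0.05% trypsin-EDTA, held in serum-free medium and resuspended in extracellular solution just before recording. Whole-cell QPatch recordings used a -80 mV holding potential and 500 ms steps to +30 mV at 0.067 Hz. Series resistance was 80% compensated with P/n leak subtraction. After 0.1% DMSO vehicle, four escalating concentrations were applied cumulatively.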

Assay [5] addresses T1, Potassium voltage-gated channel subfamily A member 3 (Homo sapiens, UniProt P22001). As to the kind of experiment: Inhibition of human Kv1.3 expressed in CHO cells at -80 mV holding potential by whole cell automated patch clamp method. Type of assay: cell-based. In a few lines:
as §1

Assay [6] addresses T1, Potassium voltage-gated channel subfamily A member 3. As to the kind of experiment: Inhibition of human Kv1.3 expressed in Xenopus laevis oocytes at 1 uM at -90 mV holding potential by two-electrode voltage clamp assay relative to control.
In assay [7] the target is Potassium voltage-gated channel subfamily A member 2 (Rattus norvegicus) (UniProt P63142). As to the kind of experiment: Inhibition of rat Kv1.2 expressed in Xenopus laevis oocytes at 1 uM at -90 mV holding potential by two-electrode voltage clamp assay relative to control. Format: cell-based.
Potassium voltage-gated channel subfamily A member 2 (Rattus norvegicus), sequence (P63142 whole entry): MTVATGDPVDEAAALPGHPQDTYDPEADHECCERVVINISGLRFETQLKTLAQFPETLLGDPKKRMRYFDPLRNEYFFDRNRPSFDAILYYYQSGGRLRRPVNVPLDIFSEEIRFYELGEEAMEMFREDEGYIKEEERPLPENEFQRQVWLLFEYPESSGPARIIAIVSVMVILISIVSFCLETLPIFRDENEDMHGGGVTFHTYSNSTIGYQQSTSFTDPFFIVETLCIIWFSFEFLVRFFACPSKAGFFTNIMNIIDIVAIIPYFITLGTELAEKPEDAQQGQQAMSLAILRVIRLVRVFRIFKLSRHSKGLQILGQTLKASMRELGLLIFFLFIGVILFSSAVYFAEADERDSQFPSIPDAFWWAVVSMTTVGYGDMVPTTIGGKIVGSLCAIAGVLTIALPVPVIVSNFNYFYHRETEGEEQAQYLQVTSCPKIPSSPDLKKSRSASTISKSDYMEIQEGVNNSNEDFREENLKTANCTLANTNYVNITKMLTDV
Assay [8] has as its target Potassium voltage-gated channel subfamily A member 6 (Rattus norvegicus, UniProt P17659). Description: Inhibition of rat Kv1.6 expressed in Xenopus laevis oocytes at -90 mV holding potential by two-electrode voltage clamp assay. Format: cell-based. The method in brief: (§2)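 Stage V-VI Xenopus laevis oocytes were injected with 50 nL cRNA (1 ng/nL). Currents were recorded by two-electrode voltage clamp. IC50 values come from at least 3 independent experiments and are given as mean ± standard error.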

The target of assay [9] is Potassium voltage-gated channel subfamily A member 4 (Rattus norvegicus, UniProt P15385). As to the kind of experiment: Inhibition of rat Kv1.4 expressed in Xenopus laevis oocytes at -90 mV holding potential by two-electrode voltage clamp assay. Type of assay: cell-based. In a few lines:
as §2

Assay [10] concerns the target Potassium voltage-gated channel subfamily A member 2 (Homo sapiens, UniProt P16389). As to the kind of experiment: Inhibition of human Kv1.2 expressed in CHO cells at -80 mV holding potential by whole cell automated patch clamp method. Type of assay: cell-based. The method in brief: as §1
For assay [11], the target named is T1, Potassium voltage-gated channel subfamily A member 3. Description: Inhibition of human Kv1.3 expressed in Xenopus laevis oocytes at -90 mV holding potential by two-electrode voltage clamp assay.
Assay [12] addresses Potassium voltage-gated channel subfamily A member 6 (Homo sapiens, UniProt P17658). As to the kind of experiment: Inhibition of human Kv1.6 expressed in CHO cells at -80 mV holding potential by whole cell automated patch clamp method. Format: cell-based. The method in brief:
as §1

The target in assay [13] is Potassium voltage-gated channel subfamily A member 5 (Rattus norvegicus) (UniProt P19024). As to the kind of experiment: Inhibition of rat Kv1.5 expressed in Xenopus laevis oocytes at 1 uM at -90 mV holding potential by two-electrode voltage clamp assay relative to control. Format: cell-based.
Potassium voltage-gated channel subfamily A member 5 (Rattus norvegicus), sequence (P19024 whole entry): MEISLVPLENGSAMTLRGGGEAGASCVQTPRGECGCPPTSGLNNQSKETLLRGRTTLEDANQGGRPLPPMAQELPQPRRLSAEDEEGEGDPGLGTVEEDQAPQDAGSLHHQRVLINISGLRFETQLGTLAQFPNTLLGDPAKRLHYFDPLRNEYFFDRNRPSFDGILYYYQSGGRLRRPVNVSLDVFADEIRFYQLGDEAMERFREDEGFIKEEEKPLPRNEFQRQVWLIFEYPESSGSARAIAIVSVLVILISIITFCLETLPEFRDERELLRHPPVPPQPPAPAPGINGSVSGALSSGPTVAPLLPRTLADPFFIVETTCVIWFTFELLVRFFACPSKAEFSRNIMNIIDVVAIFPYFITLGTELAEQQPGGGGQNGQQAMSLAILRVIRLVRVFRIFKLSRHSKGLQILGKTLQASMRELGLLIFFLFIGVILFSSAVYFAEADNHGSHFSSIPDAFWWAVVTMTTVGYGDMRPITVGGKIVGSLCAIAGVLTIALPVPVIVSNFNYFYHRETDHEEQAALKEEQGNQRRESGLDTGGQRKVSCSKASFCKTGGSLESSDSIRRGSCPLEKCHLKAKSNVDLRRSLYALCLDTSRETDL
Assay [14] has as its target Potassium voltage-gated channel subfamily A member 1 (Rattus norvegicus) (UniProt P10499). As to the kind of experiment: Inhibition of rat Kv1.1 expressed in Xenopus laevis oocytes at 1 uM at -90 mV holding potential by two-electrode voltage clamp assay relative to control. Type of assay: cell-based.
Assay [15] has as its target Potassium voltage-gated channel subfamily A member 1 (Homo sapiens, UniProt Q09470). Description: Inhibition of human Kv1.1 expressed in CHO cells at -80 mV holding potential by whole cell automated patch clamp method. Format: cell-based. The method in brief: as §1
In assay [16] the target is Potassium voltage-gated channel subfamily A member 4 (Rattus norvegicus) (UniProt P15385). As to the kind of experiment: Inhibition of rat Kv1.4 expressed in Xenopus laevis oocytes at 1 uM at -90 mV holding potential by two-electrode voltage clamp assay relative to control. Type of assay: cell-based.
Potassium voltage-gated channel subfamily A member 4 (Rattus norvegicus), sequence (P15385 whole entry): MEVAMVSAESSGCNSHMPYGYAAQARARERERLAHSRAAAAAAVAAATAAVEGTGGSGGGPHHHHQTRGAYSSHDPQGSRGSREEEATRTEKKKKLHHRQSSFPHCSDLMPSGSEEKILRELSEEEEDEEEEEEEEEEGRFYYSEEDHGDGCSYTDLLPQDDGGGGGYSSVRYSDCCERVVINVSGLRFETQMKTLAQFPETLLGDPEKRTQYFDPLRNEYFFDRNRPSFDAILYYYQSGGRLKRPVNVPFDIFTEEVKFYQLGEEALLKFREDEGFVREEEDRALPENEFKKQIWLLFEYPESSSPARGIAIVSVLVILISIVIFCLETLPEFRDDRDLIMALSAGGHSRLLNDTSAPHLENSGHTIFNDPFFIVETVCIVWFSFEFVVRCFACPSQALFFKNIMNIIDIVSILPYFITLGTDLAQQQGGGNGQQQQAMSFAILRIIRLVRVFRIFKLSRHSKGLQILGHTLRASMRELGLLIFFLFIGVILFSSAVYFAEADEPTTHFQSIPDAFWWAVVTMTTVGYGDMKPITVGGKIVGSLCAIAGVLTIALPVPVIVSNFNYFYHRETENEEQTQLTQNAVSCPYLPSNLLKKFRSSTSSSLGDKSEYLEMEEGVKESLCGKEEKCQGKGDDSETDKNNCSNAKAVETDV

The values that follow come from ChEMBL document CHEMBL4190320, “Clathrodin, hymenidin and oroidin, and their synthetic analogues as inhibitors of the voltage-gated potassium channels” (Eur J Med Chem, 2017).

What is called inhibition is the share of the control response that was lost under treatment. As a reminder, the IC50 is the point on the concentration scale where inhibition reaches its midpoint. The low end stands for greater potency in that assay, the high end for weaker potency in that assay.

Activity calls are given as the source filed them. The calls are words filed in the database; no cut-off is given here.

Potassium voltage-gated channel subfamily A member 4 (Rattus norvegicus, UniProt P15385), sequence (P15385 whole entry): as above
Potassium voltage-gated channel subfamily A member 2, sequence (P16389 whole entry): as the sequence (P63142 whole entry) above, with V9A, G198S, D355E counted along it
Potassium voltage-gated channel subfamily A member 1 (Rattus norvegicus), sequence (P10499 whole entry): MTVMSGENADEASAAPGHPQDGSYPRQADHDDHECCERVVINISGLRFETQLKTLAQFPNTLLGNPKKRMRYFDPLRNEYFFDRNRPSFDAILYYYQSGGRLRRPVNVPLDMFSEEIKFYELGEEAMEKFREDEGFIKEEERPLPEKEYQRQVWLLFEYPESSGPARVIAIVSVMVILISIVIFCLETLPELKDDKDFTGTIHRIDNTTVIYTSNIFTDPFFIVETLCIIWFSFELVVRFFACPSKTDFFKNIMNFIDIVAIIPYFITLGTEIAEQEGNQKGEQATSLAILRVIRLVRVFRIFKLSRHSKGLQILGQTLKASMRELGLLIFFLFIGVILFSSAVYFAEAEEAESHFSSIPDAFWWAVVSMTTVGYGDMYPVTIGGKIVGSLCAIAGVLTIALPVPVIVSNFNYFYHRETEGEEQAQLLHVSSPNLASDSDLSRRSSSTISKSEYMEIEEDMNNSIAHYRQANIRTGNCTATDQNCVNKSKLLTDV
Potassium voltage-gated channel subfamily A member 6 (Homo sapiens, UniProt P17658), sequence (P17658 whole entry): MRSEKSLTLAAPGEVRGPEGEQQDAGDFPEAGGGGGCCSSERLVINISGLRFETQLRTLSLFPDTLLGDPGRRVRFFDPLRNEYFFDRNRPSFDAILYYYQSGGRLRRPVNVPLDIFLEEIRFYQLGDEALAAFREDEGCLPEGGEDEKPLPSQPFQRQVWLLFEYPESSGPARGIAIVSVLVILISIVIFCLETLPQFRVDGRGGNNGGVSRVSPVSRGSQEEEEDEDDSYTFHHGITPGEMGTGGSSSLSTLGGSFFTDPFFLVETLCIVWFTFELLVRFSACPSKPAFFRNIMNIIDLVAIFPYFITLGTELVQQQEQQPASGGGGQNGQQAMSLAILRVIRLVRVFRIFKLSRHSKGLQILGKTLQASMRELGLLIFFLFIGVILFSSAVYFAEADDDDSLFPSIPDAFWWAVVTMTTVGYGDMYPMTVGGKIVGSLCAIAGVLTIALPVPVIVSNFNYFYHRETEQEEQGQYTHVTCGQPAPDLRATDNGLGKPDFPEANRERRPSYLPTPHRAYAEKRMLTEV
Potassium voltage-gated channel subfamily A member 5, sequence (P22460 whole entry): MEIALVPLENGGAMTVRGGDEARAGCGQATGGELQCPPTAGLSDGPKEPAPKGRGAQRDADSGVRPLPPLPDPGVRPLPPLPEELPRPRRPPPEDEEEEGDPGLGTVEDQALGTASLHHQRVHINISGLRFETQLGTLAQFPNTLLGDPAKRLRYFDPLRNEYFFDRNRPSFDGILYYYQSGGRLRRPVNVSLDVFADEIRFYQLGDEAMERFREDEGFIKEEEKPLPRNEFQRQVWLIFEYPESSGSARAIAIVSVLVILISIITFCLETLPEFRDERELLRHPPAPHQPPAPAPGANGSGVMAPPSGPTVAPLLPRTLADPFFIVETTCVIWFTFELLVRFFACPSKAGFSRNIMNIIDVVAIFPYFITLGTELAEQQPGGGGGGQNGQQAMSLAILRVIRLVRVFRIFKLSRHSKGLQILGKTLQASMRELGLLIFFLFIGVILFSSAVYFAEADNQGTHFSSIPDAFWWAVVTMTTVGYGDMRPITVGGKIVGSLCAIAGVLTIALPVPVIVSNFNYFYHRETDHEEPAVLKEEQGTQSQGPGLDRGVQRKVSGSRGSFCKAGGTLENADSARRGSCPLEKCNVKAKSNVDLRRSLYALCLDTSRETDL

Turning to `Cc1[nH]c(C(=O)NC/C=C/c2c[nH]c(N)n2)cc1Cl`, the inhibition entry in [1], in [3], in assay [6] and in assay [7] was “inactive” throughout. The 50% inhibitory concentration (IC50) is over 30 µM in assay [2]; 15 µM in [4]; 25 µM in assay [5]; over 10 µM in [8]; 0.73 µM in [9]; over 30 µM in assay [10]. Besides, the results for the 50% inhibitory concentration (IC50) in [11], in assay [12] and in [15] were over 10 µM, 17 µM and over 30 µM, respectively. The inhibition was determined as 72% in assay [13], 68% in assay [14] and 71% in assay [16].
Take `Nc1ncc(/C=C/CNC(=O)c2cc(Br)c(Br)[nH]2)[nH]1` [OROIDIN]: the inhibition entry in assay [1], in [3], in assay [13] and in assay [14] was “inactive” in each case. For the same molecule, the IC50 was 16 µM in [2]; 2.1 µM in assay [4]; 4.7 µM in [5]; over 10 µM in [8]; 5.7 µM in assay [9]; over 30 µM in [10]. In addition, the values for the 50% inhibitory concentration (IC50) in assay [11], in assay [12] and in assay [15] were 0.82 µM, 4.9 µM and over 30 µM, respectively. Moreover, the inhibition in assay [6] was found to be 58%; in assay [7], 10%; in assay [16], 32%.
Consider `Cc1[nH]c(C(=O)NC/C=C/c2c[nH]c(N)n2)c(Br)c1Br`, for which the inhibition in assay [1] is 41%; in assay [16], 33%. For the same molecule, the IC50 in [2] is over 30 µM; in assay [4] it was 12 µM; in assay [5], 17 µM; in [8] it was over 10 µM; in assay [9], 0.23 µM; in assay [10], over 30 µM. Also, the values for the IC50 in [11], in assay [12] and in [15] were over 10 µM, 29 µM and over 30 µM, respectively. In addition, the inhibition entry in assay [3], in assay [6], in assay [7], in assay [13] and in [14] was “inactive” throughout.
For `Nc1nc(/C=C/CNC(=O)c2cc(Cl)c(Cl)[nH]2)c[nH]1`, the inhibition result in assay [1], in assay [3], in assay [6], in [7] and in assay [14] was “inactive” in each case. The 50% inhibitory concentration (IC50) in [2] was 6.1 µM; in assay [4] it was 1.5 µM; in assay [5], 1.4 µM; in assay [8], 0.17 µM; in [9], 0.6 µM; in assay [10], over 30 µM. Further, the IC50 is over 10 µM in [11], 1.6 µM in [12] and over 30 µM in assay [15]. Also, the inhibition in [13] came to 62%; in assay [16] it was 90%.
